Data from ChEMBL document CHEMBL3352752, “Towards the development of chromone-based MEK1/2 modulators” (Eur J Med Chem, 2014).
The source made the active and inactive calls. The rule behind the calls is not given here.

Key:
[1] = target: Dual specificity mitogen-activated protein kinase kinase MEK1/2 (Rattus norvegicus, UniProt Q01986+P36506); experiment: Inhibition of MEK1/2 in rat IEC6 cells assessed as reduction in ERK1/2 loop phosphorylation dosed 30 mins before to stimulation with 10% serum for 5 mins by immunoblotting method
Procedure, shortened: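 IEC-6 cells grown in DMEM/10% FBS, then made quiescent at 95% confluence in serum-free DMEM-Ham's F-12 (1:1) with 15 mM Hepes pH 7.4 and 0.1% BSA for 24 h. Compounds added in DMSO. Lysates immunoblotted for phospho-ERK1/2 (Thr202/Tyr204), with total ERK1/2 and HSC70 as loading controls. Bands quantified by densitometry. IC50 from triplicate determinations.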

[2] = Inhibition of constitutively activated GST-tagged human MEK1 S218D/[…] (MEK1DD) mutant assessed blocking of increase in bovine MBP kinase activity of recombinant His6-tagged ERK2 using [gamma32P]ATP by liquid scintillation counting method
Procedure, shortened: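 GST-MEK1DD (50 ng) preincubated 30 min at 30 °C with inhibitor or vehicle and 50 μM ATP plus 5 μCi [γ-32P]ATP, in 20 mM Hepes, 10 mM MgCl2, 1 mM DTT, pH 7.4. His6-ERK2 (300 ng, E. coli-expressed) added for 30 min, then MBP (0.2 mg/mL) for 10 min. Controls run without ERK2. Stopped with Laemmli buffer. IC50 from duplicate determinations.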

HT-29 = experiment: Antiproliferative activity against human HT-29 cells after 5 days by WST1 assay; assay type: functional, cell-based; details: HT-29, 120 h
Procedure, shortened: (§1)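 Cells seeded at 2×10^3 (HCT 116, HT-29) or 1.2×10^3 (A-375, A549) per well in DMEM with 10% FBS, 2 mM glutamine and antibiotics. Compounds added in DMSO, with medium changed daily for 5 days. WST-1 then added for 1 h. Absorbance read at 450 nm, reference 620 nm. Triplicate wells.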

Homo sapiens = organism: Homo sapiens; experiment: Potency index, ratio of IC50 for PD98059 to IC50 for test compound against constitutively activated GST-tagged human MEK1 S218D/[…] (MEK1DD) mutant
[3] = target: Dual specificity mitogen-activated protein kinase kinase 1 (Homo sapiens) (UniProt Q02750); experiment: Inhibition of MEK1 (unknown origin) at 1 uM
Sequence of Dual specificity mitogen-activated protein kinase kinase 1 (Homo sapiens) (Q02750 whole entry): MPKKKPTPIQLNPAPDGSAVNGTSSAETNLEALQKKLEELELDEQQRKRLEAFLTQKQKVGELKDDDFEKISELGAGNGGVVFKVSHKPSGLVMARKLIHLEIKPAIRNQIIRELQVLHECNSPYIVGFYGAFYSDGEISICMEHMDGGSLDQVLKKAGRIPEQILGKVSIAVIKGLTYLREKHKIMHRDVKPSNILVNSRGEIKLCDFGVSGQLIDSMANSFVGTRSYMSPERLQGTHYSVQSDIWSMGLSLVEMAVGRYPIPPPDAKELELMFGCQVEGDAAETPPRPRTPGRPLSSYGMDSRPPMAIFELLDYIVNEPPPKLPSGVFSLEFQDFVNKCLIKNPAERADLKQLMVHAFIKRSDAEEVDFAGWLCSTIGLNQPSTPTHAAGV

A-375 = experiment: Antiproliferative activity against human A375 cells after 5 days by WST1 assay; assay type: functional, cell-based; details: A-375, 120 h; procedure, shortened: as §1
A549 = experiment: Antiproliferative activity against human A549 cells after 5 days by WST1 assay; assay type: functional, cell-based; details: A549, 120 h; procedure, shortened: as §1
[4] = Antiproliferative activity against human HCT116 cells after 5 days by WST1 assay; assay type: functional, cell-based; details: HCT-116, 120 h; procedure, shortened: as §1

| Compound | IC50 [1] | IC50 [2] | other results |
| --- | --- | --- | --- |
| COc1cccc(-c2cc(=O)c3cc(Cl)cc(NC(C)C)c3o2)c1N | > 100 µM | 2.7 µM |  |
| COc1cccc(-c2cc(=O)c3cccc(NCC[C@H](O)CO)c3o2)c1N | 0.073 µM |  |  |
| COc1cccc(-c2cc(=O)c3cc(Cl)cc(CCCN)c3o2)c1N |  | 4.4 µM |  |
| COc1cccc(-c2cc(=O)c3cccc(NCCCO)c3o2)c1N | 0.097 µM |  |  |
| COc1cccc(-c2cc(=O)c3ccccc3o2)c1N | 4.2 µM | 2 µM | IC50 (HT-29): 4 µM |
| COc1cccc(-c2cc(=O)c3cc(Cl)ccc3o2)c1N | > 100 µM | 6.4 µM |  |
| COc1cccc(-c2cc(=O)c3cc(Cl)cc(NC4CCOCC4)c3o2)c1N | > 100 µM | 1.1 µM |  |
| COc1cccc(-c2cc(=O)c3cc(Cl)cc(NCc4ccccc4)c3o2)c1N | > 100 µM | 1.4 µM |  |
| CCOc1cccc(-c2cc(=O)c3ccccc3o2)c1N | 1 µM | 1.9 µM |  |
| COc1cccc(-c2cc(=O)c3cc(Cl)cc(NCC[C@H](O)CO)c3o2)c1N | 3.1 µM | 0.22 µM | IC50 (A-375): 10.5 µM; IC50 (HT-29): 3.7 µM; IC50 (A549): 17.4 µM; IC50 [4]: 13 µM |

More lines, main results first:

| IC50 [1] | IC50 [2] | Compound | other results |
| --- | --- | --- | --- |
| > 100 µM | 6.8 µM | COc1cccc(-c2cc(=O)c3cc(Cl)cc(NCCCN(C)C)c3o2)c1N |  |
| > 100 µM | 1.9 µM | CCCCNc1cc(Cl)cc2c(=O)cc(-c3cccc(OC)c3N)oc12 |  |
| > 100 µM | 9.1 µM | COCCCNc1cc(Cl)cc2c(=O)cc(-c3cccc(OC)c3N)oc12 |  |
| 1.6 µM | 0.03 µM | COc1cccc(-c2cc(=O)c3cc(Cl)cc(NCCCO)c3o2)c1N | Ratio IC50 (Homo sapiens): < 100; inhibition [3]: Active; IC50 (A-375): 5.9 µM; IC50 (HT-29): 1.6 µM; IC50 (A549): 12 µM; IC50 [4]: 10.3 µM |
| > 100 µM | 10.3 µM | COc1cccc(-c2cc(=O)c3cc(Cl)cc(NCCCN)c3o2)c1N |  |
